Consider 9 compounds from ChEMBL document CHEMBL1828506, “New fluorine-containing hydrazones active against MDR-tuberculosis” (Eur J Med Chem, 2011).

The structures appear in SMILES notation. Converted amounts (≈) assume the structure as drawn.

Usually MIC stands for the least concentration at which growth counts as inhibited. Low values mean inhibition by little substance, high ones a need for much substance. The IC50 is the concentration needed to halve the response being measured. Higher therefore signals a need for much substance.

For assay [1], the system named is Mycobacterium kansasii. Kind of assay: Antimycobacterial activity against Mycobacterium kansasii CNTC 6509/96 after 7 days. Format: functional. To be noted: CNTC 6509/96, 168 h.
For assay [2], the system named is Mycobacterium kansasii. Kind of assay: Antimycobacterial activity against Mycobacterium kansasii CNTC My 235/80 after 21 days. Type of assay: functional. To be noted: CNTC My 235/80, 504 h.
Assay [3] has as its system Mycobacterium avium. In words: Antimycobacterial activity against Mycobacterium avium CNTC 330/88 after 14 days. Type of assay: functional. To be noted: CNTC 330/88, 336 h.
In assay [4] the test system is Mycobacterium avium. Kind of assay: Antimycobacterial activity against Mycobacterium avium CNTC 330/88 after 21 days. Format: functional. The settings on record: CNTC 330/88, 504 h.
For assay [5], the system named is Mycobacterium tuberculosis. Kind of assay: Antimycobacterial activity against Mycobacterium tuberculosis H37Rv ATCC 27294 after 28 days by colony forming unit determination. Format: functional. The settings on record: H37Rv ATCC 27294, 672 h. Summed up:
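Compounds added to Sula liquid medium as DMSO solutions (DMSO at most 2%), incubated at 37 °C for 28 days. MIC is the lowest concentration giving visible growth inhibition. Activity was confirmed by CFU counts after subculture onto drug-free Löwenstein-Jensen solid medium.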

The test system of assay [6] is Mycobacterium kansasii. Kind of assay: Antimycobacterial activity against Mycobacterium kansasii CNTC My 235/80 after 7 days. The settings on record: CNTC My 235/80, 168 h. Format: functional.
The subject of assay [7] is Mycobacterium kansasii. Kind of assay: Antimycobacterial activity against Mycobacterium kansasii CNTC 6509/96 after 21 days. Type of assay: functional. The settings on record: CNTC 6509/96, 504 h.
Assay [8] deals with Mycobacterium kansasii. Kind of assay: Antimycobacterial activity against Mycobacterium kansasii CNTC My 235/80 after 14 days. To be noted: CNTC My 235/80, 336 h. Type of assay: functional.
The test system of assay [9] is Mycobacterium kansasii. Kind of assay: Antimycobacterial activity against Mycobacterium kansasii CNTC 6509/96 after 14 days. Type of assay: functional. To be noted: CNTC 6509/96, 336 h.
Assay [10] has as its system PBMC. Kind of assay: Cytotoxicity against human PBMC measured after overnight incubation by MTT assay. Format: cell-based. Summed up: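 Freshly prepared human PBMC in phenol-red-free RPMI-1640 with 10% FCS, 2 mM L-glutamine and gentamycin, 2.0 × 10⁵ cells per well. After 24 h at 37 °C, overnight compound exposure in serum-free medium. MTT for 4 h, formazan in DMSO, OD540 minus OD620. % cytotoxicity versus controls; IC50 from dose-response curves. Two independent experiments.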
For orientation: Tetrazolium dyes change colour on reduction, which living cells bring about.

For assay [11], the system named is HepG2. In words: Cytotoxicity against human HepG2 cells measured after overnight incubation by MTT assay. Type of assay: cell-based. In outline:
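HepG2 cells in phenol-red-free RPMI-1640 with 10% FCS, 2 mM L-glutamine and gentamycin, seeded at 5 × 10³ per well. After 24 h at 37 °C, cells were exposed overnight to compound in serum-free medium. MTT (2 mg/mL) for 4 h, formazan dissolved in DMSO, read as OD540 minus OD620. % cytotoxicity versus untreated controls; IC50 taken from dose-response curves. Two independent experiments, 4–8 parallel measurements.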

As to `Nc1ccc(C(=O)O)c(O)c1` [AMINOSALICYLIC ACID], the MIC in [1] is 32 µM (≈ 4.9 µg/mL); in assay [2] it was above 1000 µM; in assay [3], 32 µM (≈ 4.9 µg/mL); in [4], 125 µM (≈ 19.1 µg/mL); in assay [5], 0.2 µg/mL (≈ 1.31 µM); in assay [6], 125 µM (≈ 19.1 µg/mL). Besides, the MIC was found to be 500 µM (≈ 76.6 µg/mL) in assay [7], 1000 µM (≈ 153 µg/mL) in [8] and 125 µM (≈ 19.1 µg/mL) in [9].
For `NNC(=O)c1ccncc1` [ISONIAZID], the figures for the IC50 in [10] and in [11] were 4670 µM and above 1000 µM, respectively. The MIC in assay [1] was 2 µM (≈ 0.274 µg/mL); in assay [2], above 250 µM; in assay [3] it was above 250 µM; in [4], above 250 µM; in assay [5], 0.01 µg/mL (≈ 0.0729 µM); in assay [6], 250 µM (≈ 34.3 µg/mL). In addition, the MIC in [7] is 4 µM (≈ 0.549 µg/mL); in assay [8] it was above 250 µM; in [9] it was 4 µM (≈ 0.549 µg/mL).
With `O=C(N/N=C/Nc1ccc(C(=O)O)c(O)c1)c1cccc(C(F)(F)F)c1`, the MIC is 62.5 µM (≈ 23 µg/mL) in assay [1]; 125 µM (≈ 45.9 µg/mL) in assay [2]; 250 µM (≈ 91.8 µg/mL) in assay [3]; 500 µM (≈ 184 µg/mL) in assay [4]; 4 µg/mL (≈ 10.9 µM) in assay [5]; 32 µM (≈ 11.8 µg/mL) in [6]. Moreover, the results for the MIC in assay [7], in assay [8] and in assay [9] were 62.5 µM (≈ 23 µg/mL), 125 µM (≈ 45.9 µg/mL) and 62.5 µM (≈ 23 µg/mL), respectively.
Turning to `O=C(N/N=C/NC(=O)c1cnccn1)c1ccc(C(F)(F)F)cc1`, the MIC in assay [1] was 250 µM (≈ 84.3 µg/mL); in assay [2], 250 µM (≈ 84.3 µg/mL); in [3], above 1000 µM; in assay [4] it was above 1000 µM; in assay [6] it was 250 µM (≈ 84.3 µg/mL); in [7], 500 µM (≈ 169 µg/mL). Further, the MIC in [8] is 250 µM (≈ 84.3 µg/mL); in [9], 500 µM (≈ 169 µg/mL). The compound also returned a half-maximal inhibitory concentration (IC50) in assay [11] above 624 µM.
Regarding `CCn1cc(C(=O)O)c(=O)c2cc(F)c(N3CCN(/C=N/NC(=O)c4ccc(F)cc4)CC3)cc21`, the IC50 in [10] is above 331 µM; in assay [11], above 797 µM. In addition, the MIC came to 32 µM (≈ 15.5 µg/mL) in assay [1]; 62.5 µM (≈ 30.2 µg/mL) in assay [2]; 125 µM (≈ 60.4 µg/mL) in assay [3]; 250 µM (≈ 121 µg/mL) in [4]; 16 µM (≈ 7.74 µg/mL) in assay [6]; 62.5 µM (≈ 30.2 µg/mL) in assay [7]. For the same compound, the MIC in assay [8] amounted to 32 µM (≈ 15.5 µg/mL); in assay [9] it was 62.5 µM (≈ 30.2 µg/mL).
As to `NC(=O)c1cnccn1` [PYRAZINAMIDE], the MIC in assay [1] is 125 µM (≈ 15.4 µg/mL); in assay [2] it was above 1000 µM; in assay [3], 500 µM (≈ 61.6 µg/mL); in [4], above 1000 µM; in [6], 500 µM (≈ 61.6 µg/mL); in assay [7], 1000 µM (≈ 123 µg/mL). Further, the MIC in [8] is above 1000 µM; in assay [9], 1000 µM (≈ 123 µg/mL).
`O=C(N/N=C/Nc1ccc(C(=O)O)c(O)c1)c1ccc(F)cc1`: the MIC was 32 µM (≈ 10.2 µg/mL) in [1]; 62.5 µM (≈ 19.8 µg/mL) in [2]; 32 µM (≈ 10.2 µg/mL) in assay [3]; 125 µM (≈ 39.7 µg/mL) in assay [4]; 4 µg/mL (≈ 12.6 µM) in assay [5]; 32 µM (≈ 10.2 µg/mL) in assay [6]. For the same compound, the results for the MIC in [7], in [8] and in assay [9] were 32 µM (≈ 10.2 µg/mL), 62.5 µM (≈ 19.8 µg/mL) and 32 µM (≈ 10.2 µg/mL), respectively.
As for `O=C(N/N=C/Nc1ccc(C(=O)O)c(O)c1)c1ccc(C(F)(F)F)cc1`, the minimal inhibitory concentration (MIC) in assay [1] came out at 62.5 µM (≈ 23 µg/mL); in assay [2], 250 µM (≈ 91.8 µg/mL); in assay [3], 32 µM (≈ 11.8 µg/mL); in assay [4], 125 µM (≈ 45.9 µg/mL); in [5], 4 µg/mL (≈ 10.9 µM); in assay [6], 62.5 µM (≈ 23 µg/mL). For the same compound, the figures for the MIC in [7], in assay [8] and in [9] were 125 µM (≈ 45.9 µg/mL), 125 µM (≈ 45.9 µg/mL) and 62.5 µM (≈ 23 µg/mL), respectively.
Turning to `O=C(N/N=C/NC(=O)c1cnccn1)c1cccc(F)c1`, the IC50 is above 305 µM in [10] and above 130 µM in [11]. Also, the minimal inhibitory concentration (MIC) in assay [1] was 250 µM (≈ 71.8 µg/mL); in [2] it was above 500 µM; in assay [3] it was above 500 µM; in assay [4], above 500 µM; in assay [6] it was 250 µM (≈ 71.8 µg/mL); in [7] it was above 500 µM. Besides, the MIC in [8] was 250 µM (≈ 71.8 µg/mL); in [9], above 500 µM.
